Source: ChEMBL document CHEMBL3526065, “Metabolism of [6]-shogaol in mice and in cancer cells” (Drug Metab Dispos, 2012)
Values belong to the compound of their own block, whether it stands above or below them.

Assays:
[1] = Drug level in C57BL/6J mouse feces treated with [6]-shogaol at 200 mg/kg, po by HPLC-ECD analysis relative to control; type: ADME, organism-based; set-up: dose 200 mg/kg, route oral; conditions: in vivo
Procedure, shortened: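 Female C57BL/6J mice gavaged once with 200 mg/kg in corn oil, or corn oil alone (n = 5 each). 24-h feces collected in metabolic cages. Feces extracted by sonication 90 min in MeOH/H2O (50/50) + 0.1% acetic acid, centrifuged, diluted fivefold. Analysed by HPLC with electrochemical array detection (Gemini C18, phosphate/acetonitrile/THF gradient), compared against vehicle controls.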

[2] = Drug level in mouse CL-13 cells treated with 10 uM [6]-shogaol after 24 hrs by HPLC-ECD analysis; type: ADME, cell-based; conditions: cl-13, 24 h
Procedure, shortened: (§1)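 Cells (1.0 × 10⁶) attached 24 h in six-well plates, then exposed to 10 μM final in McCoy's 5A with 10% FBS. Extracted with equal volume acetonitrile, diluted 5-fold, analysed by HPLC with electrochemical detection.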

[3] = Drug level in human HCT116 cells treated with 10 uM [6]-shogaol after 24 hrs by HPLC-ECD analysis; type: ADME, cell-based; conditions: hct-116, 24 h; procedure, shortened: as §1
HT-29 = assay: Drug level in human HT-29 cells treated with 10 uM [6]-shogaol by HPLC-ECD analysis; type: ADME, cell-based; procedure, shortened: as §1
[4] = Drug level in human H1299 cells treated with 10 uM [6]-shogaol after 24 hrs by HPLC-ECD analysis; type: ADME, cell-based; conditions: nci-h1299, 24 h; procedure, shortened: as §1
[5] = Drug level in mouse CL-13 cells treated with 10 uM [6]-shogaol by HPLC-ECD analysis; type: ADME, cell-based; procedure, shortened: as §1
[6] = Cytotoxicity against human HCT116 cells assessed as growth inhibition after 24 hrs by MTT assay; type: functional, cell-based; conditions: HCT-116, 24 h
Procedure, shortened: (§2)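 Cells seeded at 3000/well, attached 24 h at 37°C, then exposed to test agents (0–80 μM, 0.1% DMSO final) for 24 h in McCoy's 5A with 10% FBS. Medium replaced with 2.41 mM MTT for 3 h at 37°C; formazan dissolved in DMSO, absorbance 550 nm. Viability as percentage of DMSO control; mean ± S.D., n = 6.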

[7] = Cytotoxicity against human H1299 cells assessed as growth inhibition after 24 hrs by MTT assay; type: functional, cell-based; conditions: NCI-H1299, 24 h; procedure, shortened: as §2
HCT-116 [8] = assay: Induction of apoptosis in human HCT116 cells assessed as apoptotic cells at 40 uM after 24 hrs by TUNEL assay; type: functional
Procedure, shortened: (§3)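 HCT-116 or H-1299 cells seeded at 1.0 × 10⁵/well, after 24 h exposed for 24 h to compound (10–80 μM) or DMSO control. Cells were proteinase K-pretreated, formaldehyde-fixed, and slide-mounted for peroxidase TUNEL staining. Ten fields per slide counted at 400×; brown-nucleus cells given as percentage of total cells; mean ± S.E., n = 10.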

NCI-H1299 [9] = assay: Induction of apoptosis in human H1299 cells assessed as apoptotic cells at 40 uM after 24 hrs by TUNEL assay; type: functional; procedure, shortened: as §3
HCT-116 [10] = assay: Induction of apoptosis in human HCT116 cells assessed as apoptotic cells at 80 uM after 24 hrs by TUNEL assay; type: functional; procedure, shortened: as §3
NCI-H1299 [11] = assay: Induction of apoptosis in human H1299 cells assessed as apoptotic cells at 80 uM after 24 hrs by TUNEL assay; type: functional; procedure, shortened: as §3
[12] = Drug metabolism in human HCT116 cells assessed as retention time treated with 10 uM [6]-shogaol after 24 hrs by HPLC-ECD analysis; type: ADME, cell-based; conditions: hct-116, 24 h; procedure, shortened: as §1

SMILES: CCCCCC(CC(=O)CCc1ccc(O)c(OC)c1)SCC(NC(C)=O)C(=O)O (centres undefined)
Drug excretion [1]: metabolite_detected

SMILES: CCCCCC(CC(O)CCc1ccc(O)c(OC)c1)SCC(NC(C)=O)C(=O)O (centres undefined)
Drug excretion [1]: metabolite_detected

SMILES: CCCCCC(CC(O)CCc1ccc(O)c(OC)c1)SCC(N)C(=O)NCC(=O)O (centres undefined)
Drug excretion [1]: metabolite_detected

SMILES: CCCCCC(CC(O)CCc1ccc(O)c(OC)c1)SC (centres undefined)
Drug excretion [1]: metabolite_detected

SMILES: CCCCCC(CC(=O)CCc1ccc(O)c(OC)c1)SC[C@H](NC(=O)CC[C@H](N)C(=O)O)C(=O)NCC(=O)O (some centres undefined)
Retention_time [12]: 14.5 min

Second part, led by results:

Drug metabolism [2]: metabolite_detected
Drug excretion [1]: metabolite_detected
Drug metabolism [3]: metabolite_detected
Drug metabolism (HT-29): metabolite_detected
Drug metabolism [4]: metabolite_detected
Drug metabolism [5]: metabolite_detected
SMILES: CCCCCCCC(O)CCc1ccc(O)c(OC)c1 (centres undefined)
IC50 [6]: 82.2 µM
IC50 [7]: 77.7 µM
Activity (HCT-116 [8]): 9.6%
Activity (NCI-H1299 [9]): 7.4%
Activity (HCT-116 [10]): 16.9%
Activity (NCI-H1299 [11]): 15.4%

Drug excretion [1]: metabolite_detected
SMILES: CCCCCC(CC(=O)CCc1ccc(O)c(OC)c1)SCC(N)C(=O)O (centres undefined)

Drug excretion [1]: metabolite_detected
SMILES: CCCCCC(CC(=O)CCc1ccc(O)c(OC)c1)OC (centres undefined)
